Each block holds one compound with its values, some of them ahead of it.
Legend:
Type in all cases: functional, cell-based
[1] = target: ATP-dependent translocase ABCB1 (Homo sapiens, UniProt P08183); experiment: TP_TRANSPORTER: drug resistance (vincristine) in MDR KB/V cells
Outline: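 Fold reversal in KB/V cells from MTT vincristine IC50s measured with and without the reversing agent (5 or 10 μM). The ratio is defined as the vincristine IC50 […].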

[2] = system: KB 3-1; experiment: inhibitory concentration against human MDR KB/V cell line in presence of compound verapamil at 10 uM
Outline: (§1)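 Vincristine cytotoxicity in P-gp-overexpressing MDR KB/V cells, alone or with a reversing agent at the stated level (5 or 10 μM). MTT colorimetric assay in 96-well plates measured cell survival. IC50 is the vincristine concentration (nM) that inhibited cell growth by 50%.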

[3] = system: KB 3-1; experiment: inhibitory concentration against human MDR KB/V cell line in presence of compound 8 at 10 uM; outline: as §1
[4] = system: KB 3-1; experiment: inhibitory concentration against human MDR KB/V cell line in presence of compound 8 at 5 uM; outline: as §1
[5] = system: KB 3-1; experiment: inhibitory concentration against human MDR KB/V cell line in presence of compound 10 at 10 uM; outline: as §1
[6] = system: KB 3-1; experiment: inhibitory concentration against human MDR KB/V cell line in presence of compound 10 at 5 uM; outline: as §1
[7] = system: KB 3-1; experiment: inhibitory concentration against human MDR KB/V cell line in presence of compound Taxinine at 10 uM; outline: as §1
[8] = system: KB 3-1; experiment: inhibitory concentration against human MDR KB/V cell line in presence of compound 9 at 5 uM; outline: as §1
[9] = system: KB 3-1; experiment: inhibitory concentration against human MDR KB/V cell line in presence of compound 9 at 10 uM; outline: as §1
[10] = system: KB 3-1; experiment: inhibitory concentration against human MDR KB/V cell line; outline: as §1

Chain of ATP-dependent translocase ABCB1 (P08183 whole entry): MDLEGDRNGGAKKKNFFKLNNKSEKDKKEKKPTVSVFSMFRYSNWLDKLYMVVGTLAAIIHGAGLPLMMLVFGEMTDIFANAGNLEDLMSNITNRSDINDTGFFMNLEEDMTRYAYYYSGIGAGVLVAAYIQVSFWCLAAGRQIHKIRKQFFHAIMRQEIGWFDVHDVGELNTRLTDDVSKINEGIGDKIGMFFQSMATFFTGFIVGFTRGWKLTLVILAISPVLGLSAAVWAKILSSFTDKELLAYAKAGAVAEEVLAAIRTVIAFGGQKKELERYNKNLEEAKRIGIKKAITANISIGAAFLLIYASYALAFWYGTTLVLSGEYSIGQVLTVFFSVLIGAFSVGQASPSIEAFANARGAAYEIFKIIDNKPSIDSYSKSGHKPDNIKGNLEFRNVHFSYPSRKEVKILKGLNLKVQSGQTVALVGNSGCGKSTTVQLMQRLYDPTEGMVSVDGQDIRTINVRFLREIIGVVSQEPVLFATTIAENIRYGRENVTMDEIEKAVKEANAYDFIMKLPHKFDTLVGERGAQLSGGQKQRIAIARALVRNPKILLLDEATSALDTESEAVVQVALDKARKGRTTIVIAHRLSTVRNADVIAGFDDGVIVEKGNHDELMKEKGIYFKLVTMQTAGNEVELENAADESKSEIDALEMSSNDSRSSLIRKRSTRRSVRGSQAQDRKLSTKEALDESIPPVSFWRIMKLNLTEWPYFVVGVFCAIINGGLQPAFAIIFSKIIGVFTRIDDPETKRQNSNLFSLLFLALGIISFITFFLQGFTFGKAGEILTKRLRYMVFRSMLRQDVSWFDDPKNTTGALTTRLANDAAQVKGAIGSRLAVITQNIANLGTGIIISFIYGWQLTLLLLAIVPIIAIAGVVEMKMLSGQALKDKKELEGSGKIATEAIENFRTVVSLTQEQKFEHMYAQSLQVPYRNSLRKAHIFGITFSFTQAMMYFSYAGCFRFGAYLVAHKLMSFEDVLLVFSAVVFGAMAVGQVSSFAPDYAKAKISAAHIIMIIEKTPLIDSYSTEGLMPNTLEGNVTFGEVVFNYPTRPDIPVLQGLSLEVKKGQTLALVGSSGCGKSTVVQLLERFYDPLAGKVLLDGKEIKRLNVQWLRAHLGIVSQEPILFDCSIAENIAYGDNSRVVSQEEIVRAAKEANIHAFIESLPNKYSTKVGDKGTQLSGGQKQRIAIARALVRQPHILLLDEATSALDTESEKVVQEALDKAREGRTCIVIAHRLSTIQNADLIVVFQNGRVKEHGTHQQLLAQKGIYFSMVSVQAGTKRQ

Activity [1]: inhibitor [+]
Compound: C=C1[C@@H](OC(=O)CCc2ccccc2)CC[C@@]2(C)C[C@H](OC(C)=O)C3=C(C)C(=O)C[C@@H]([C@@H](OC(C)=O)[C@H]12)C3(C)C

Compound: CC[C@]1(O)CC2CN(CCc3c([nH]c4ccccc34)[C@@](C(=O)OC)(c3cc4c(cc3OC)N(C=O)C3C45CCN4CC=C[C@@](CC)(C(OC(C)=O)[C@]3(O)C(=O)OC)[C@H]45)C2)C1.COc1ccc(CCN(C)CCCC(C#N)(c2ccc(OC)c(OC)c2)C(C)C)cc1OC (stereo not given in full)
IC50 [2]: 18.1 nM

Compound: C=C1[C@@H](OC(=O)Cc2ccccc2)CC[C@@]2(C)C[C@H](OC(C)=O)C3=C(C)C(=O)C[C@@H]([C@@H](OC(C)=O)[C@H]12)C3(C)C.CC[C@]1(O)CC2CN(CCc3c([nH]c4ccccc34)[C@@](C(=O)OC)(c3cc4c(cc3OC)N(C=O)C3C45CCN4CC=C[C@@](CC)(C(OC(C)=O)[C@]3(O)C(=O)OC)[C@H]45)C2)C1 (stereo not given in full)
IC50 [3]: 7.3 nM
IC50 [4]: 218 nM

Compound: C=C1[C@@H](OC(=O)Cc2cc(OC)ccc2OC)CC[C@@]2(C)C[C@H](OC(C)=O)C3=C(C)C(=O)C[C@@H]([C@@H](OC(C)=O)[C@H]12)C3(C)C.CC[C@]1(O)CC2CN(CCc3c([nH]c4ccccc34)[C@@](C(=O)OC)(c3cc4c(cc3OC)N(C=O)C3C45CCN4CC=C[C@@](CC)(C(OC(C)=O)[C@]3(O)C(=O)OC)[C@H]45)C2)C1 (stereo not given in full)
IC50 [5]: 8.93 nM
IC50 [6]: 325 nM

Compound: C=C1C2[C@H](C(C)=O)[C@@H]3CCC(=O)C(C)=C([C@@H](C(C)=O)[C@H](C(C)=O)[C@]2(C)CC[C@@H]1OC(=O)/C=C/c1ccccc1)C3(C)C.CC[C@]1(O)CC2CN(CCc3c([nH]c4ccccc34)[C@@](C(=O)OC)(c3cc4c(cc3OC)N(C=O)C3C45CCN4CC=C[C@@](CC)(C(OC(C)=O)[C@]3(O)C(=O)OC)[C@H]45)C2)C1 (stereo not given in full)
IC50 [7]: 124 nM

Compound: C=C1[C@@H](OC(=O)CCc2ccccc2)CC[C@@]2(C)C[C@H](OC(C)=O)C3=C(C)C(=O)C[C@@H]([C@@H](OC(C)=O)[C@H]12)C3(C)C.CC[C@]1(O)CC2CN(CCc3c([nH]c4ccccc34)[C@@](C(=O)OC)(c3cc4c(cc3OC)N(C=O)C3C45CCN4CC=C[C@@](CC)(C(OC(C)=O)[C@]3(O)C(=O)OC)[C@H]45)C2)C1 (stereo not given in full)
IC50 [8]: 19.4 nM
IC50 [9]: 2.8 nM

IC50 [10]: 1230 nM
Compound: CC[C@]1(O)C[C@H]2CN(CCc3c([nH]c4ccccc34)[C@@](C(=O)OC)(c3cc4c(cc3OC)N(C=O)[C@H]3[C@@](O)(C(=O)OC)[C@H](OC(C)=O)[C@]5(CC)C=CCN6CC[C@]43[C@@H]65)C2)C1 [VINCRISTINE]

Reference: ChEMBL document CHEMBL1137855, “Synthesis and biological evaluation of taxinine analogues as orally active multidrug resistance reversal agents in cancer” (Bioorg Med Chem Lett, 2004)
